Bioassay records from PubChem.
The list is not random: actives were taken first. Their share in the collection is about 1.7%.
Cneo AK release: causes C. neoformans cell lysis. adenylate kinase release luminescence, 4 h; normalised: neutral wells 0, clomiphene wells 100. lysis activity, % at 15 µM. 360,000 compounds, 0.2% hits;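 active means mean lysis activity across replicates of at least 80%, whatever share of replicates individually reach that level; inactive means mean lysis activity below 80%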
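Assay system: Cryptococcus neoformans yeast cells / Dosing: single-point compound dose / Timing: 4 h at 37 °C static, read 1 h later / Measured by: luminescence of released adenylate kinase using an AK detection reagent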
F508del corr: CFTR F508del correction in bronchial cells. AID 720511. 350,000 compounds, 0.36% hits. activity (quench increase), % at 7.58 µM. CFBE cells, YFP halide quenching; stimulated with forskolin plus potentiator P3; % fluorescence drop versus neutral controls;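 active means mean added fluorescence quench of at least 8% versus neutral control, with both replicates also reaching 8%; inconclusive means only one of the mean or replicate conditions met; inactive means mean below 8% and not both replicates reaching 8%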;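 further: cells transiently co-express mutant CFTR-F508del with the halide-sensitive YFP; corrector assay measuring rescue of mutant channel to the surface after 24 h compound exposure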
CaV13 ICDI inh: Disruptors of the CACNA1D IQ motif to Ca2+-dependent inactivation inhibitor domain association, primary screening, Förster resonance energy transfer in intact living …; 340,000 compounds, 0.098% hits; HEK cells, CFP/YFP FRET ICDI-IQ, plate reader, 10 min; percent FRET-ratio fall versus neutral wells; AID 743397; inhibition, % at 12.3 µM;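 active means mean replicate inhibition of at least 30% and at least 1% of replicates passing that level; inconclusive means only one of the two criteria is met; inactive means neither criterion is met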;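 further: 0% = median of the neutral control wells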
Ecoli rRNA inh: inhibits bacterial ribosomal RNA function over humanized ribosomes; E. coli WT GFP vs humanized-ribosome RFP mutants, fluorescence, 24 h; hits give low values; DMSO median 0, no signal -100; GFP signal change (wild-type ribosome), % (no concentration beside the values); 350,000 compounds, 1.6% hits; AID 720706;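 active means significant combined selectivity score with lowered wild-type GFP, culture density cut under 30%, mutant RFP and density less affected; inactive means any of these conditions unmet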
HepG2 cytotox: kills or reduces viability of HepG2 cells; shares compounds with Ecoli rRNA inh; ATP luminescence, 72 h; activity change, negative = cytotoxicity, unspecified at 26 µM; 30 tested, under 10 active; AID 743480;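 active means compounds whose fitted half-maximal signal-loss concentration is at most twice their highest valid dose; inconclusive means flat curve with 30 to 70% signal loss, or poor fit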
AID977621: wild-type E. coli growth inhibition versus H69 humanized strain – H69 mutant RFP, wild-type GFP, cherry-pick, dose response | shares compounds with Ecoli rRNA inh | fluorescence, 24 h | activity change, negative = inhibition at 50 µM | 1,900 tested, under 10 active | AID 977621;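 active means Wild-type ribosome reporter drop at least double the humanized mutant ribosome reporter drop, growth loss under a set limit; inconclusive means no clear call, values can overlap the other calls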;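 further: wild-type GFP and H69 mutant RFP strains grown together 50/50 in each well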
AID977628: E. coli growth inhibition, wild-type GFP versus h24 humanized RFP strain, dose response, h24 mutant RFP vs wild-type GFP, cherry-pick | 1,900 tested, under 10 active | shares compounds with Ecoli rRNA inh | activity change, negative = inhibition at 50 µM | AID 977628 | E. coli WT GFP strain growth, fluorescence, 24 h;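 active means compound lowering the normal-ribosome reporter at least twice as much as the humanized-ribosome reporter, growth loss under a set limit; inconclusive means no clear call, values can overlap the other calls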;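 further: wild-type GFP and h24 humanized RFP strains co-cultured 1 to 1 per well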
* = called active by the depositor; ? = inconclusive; . = no result shown.

SMILES | Cneo AK release | F508del corr | CaV13 ICDI inh | Ecoli rRNA inh | AID977621 | AID977628 | others
O=C(NNC(=O)c1ccc(Cl)cc1Cl)c1csc(-c2cccnc2)n1 | -8 | 2 | -4 | 1 | . | .
CO[C@@H]1CN(C)C(=O)c2ccc(NC(=O)c3cc(C)on3)cc2OC[C@H](C)N(C(C)=O)C[C@@H]1C | -1 | -1 | . | 1 | . | .
O=C(CCC(=O)N1CCN(c2ccccc2F)CC1)N1CCN(c2ccc(F)cc2)CC1 | 3 | -1 | -4 | -17 | . | .
COc1ccc(OC)c(S(=O)(=O)Nc2cccc3ccc(O)cc23)c1 | . | 0 | -5 | -32* | -8.6 | -14
CCNc1nc(N)c(C(=O)C23CC4CC(CC(C4)C2)C3)s1 | 0 | 0 | -4 | -23* | 7.1 | -6.3
COc1ccc(NC(=O)c2cccnc2SC)cc1S(=O)(=O)N1CCCCC1 | . | . | -3 | -25* | ? | .
C[C@@H]1CCCCO[C@@H](CN(C)S(=O)(=O)c2cccs2)[C@H](C)CN([C@H](C)CO)C(=O)c2cc(NC(=O)c3ccccc3)ccc2O1 | 6 | 2 | . | -4 | . | .
CCCN1[C@@H]2c3ccc(-c4ccccc4F)c(=O)n3C[C@H]1[C@H](CO)[C@H]2C(=O)NCc1ccccn1 | . | 0 | . | -1 | . | .
O=[N+]([O-])c1ccc(N2CCC(O)CC2)nc1 | . | -1 | -3 | 1 | . | .
COc1cc2c(cc1OC)CN(CC(=O)Nc1ccc(F)cc1F)CC2 | 0 | -1 | -21 | 5 | . | .
COc1cc(CC(=O)Nc2nc(C)cs2)cc(OC)c1OC | 0 | -1 | 9 | -19* | 3 | -3.3
O=C1OC(c2ccc(O)cc2)(c2ccc(O)cc2)c2ccccc21 | 0 | 0 | -6 | . | . | .
CC(C)c1ccc(-c2nc3ccccc3s2)cc1 | . | -1 | -4 | -16* | -3.1 | -4.9
COc1ccc(C(=O)C[n+]2ccc3c(c2)nc(-c2cc(OC)c(OC)cc2OC)n3C)cc1 | 2 | 1 | -7 | -28* | ? | -10
Cc1ccc(C(=O)c2ccccc2C(=O)OCC(=O)NC(C)(C)C)cc1 | -2 | -1 | -1 | -20* | -22 | .
CC(C)NC(=O)Nc1ccc2c(c1)CC(=O)N([C@H](C)CO)C[C@H](C)[C@@H](CN(C)S(=O)(=O)c1ccc(Cl)cc1)O2 | 1 | -2 | . | 0 | . | .
CO[C@H]1CN(C)C(=O)c2ccc(NC(=O)C3CC3)cc2OC[C@@H](C)N(C(=O)c2ccccn2)C[C@H]1C | -2 | 2 | . | 2 | . | .
Cc1cc(C)cc(NS(=O)(=O)c2cc(C(=O)NCc3ccccn3)ccc2Cl)c1 | 8 | . | -16 | -20* | -3.2 | -8
C[C@@H]1CN([C@@H](C)CO)S(=O)(=O)c2ccc(C3=CCCC3)cc2O[C@@H]1CN(C)Cc1cccnc1 | 3 | -3 | . | -20 | . | .
COc1ccc(Nc2nc(NCCO)nc(N3CCCC3)n2)cc1 | 1 | -1 | -5 | -16* | -13 | ?
C[C@@H]1CCCCO[C@H](CN(C)C)[C@@H](C)CN([C@H](C)CO)C(=O)c2cc(NC(=O)Nc3cccc4ccccc34)ccc2O1 | -5 | 0 | . | 2 | 5.2 | ?
Oc1ccc(-c2csc(Nc3ncccn3)n2)cc1 | . | 0 | -2 | -17* | -21 | -15
Cc1noc(C)c1NC(=O)Nc1ccc2c(c1)C(=O)N([C@@H](C)CO)C[C@@H](C)[C@@H](CN(C)S(=O)(=O)c1ccccc1)O2 | . | -1 | . | 3 | . | .
O=C(Nc1ccccc1N1CCOCC1)C1CCCCN1S(=O)(=O)c1ccccc1 (stereo not drawn) | . | 2 | -1 | -31* | -11 | -17
C[C@@H]1CN([C@@H](C)CO)C(=O)c2cc(NC(=O)Nc3cccc4ccccc34)ccc2O[C@@H](C)CCCCO[C@H]1CN(C)C | 6 | 0 | . | -1 | -6.2 | 2.7
SMILES | Cneo AK release | F508del corr | CaV13 ICDI inh | Ecoli rRNA inh | AID977621 | AID977628 | others
CCOc1cc(/C=C(\CC(=O)O)c2nc3ccccc3s2)ccc1OC | . | -1 | -4 | -21* | -8 | -12
Cc1ccc(NC(=O)CCCSc2ccccc2)cc1S(=O)(=O)N1CCOCC1 | -1 | 1 | 0 | -24* | -19 | .
O=C(Nc1nc2ccccc2n1CCN1CCOCC1)c1ccccc1 | 1 | 1 | -5 | -16* | -32 | -26
COc1ccccc1-c1cn(CC[C@@H]2CC[C@@H](NS(=O)(=O)c3ccccc3C)[C@H](CO)O2)nn1 | 1 | 2 | . | -5 | . | .
CO[C@H]1CN(C)C(=O)c2ccc(NC(=O)CC(F)(F)F)cc2OC[C@@H](C)N(CC2CC2)C[C@H]1C | . | -1 | . | 0 | . | .
O=C(Nc1cccc(F)c1)N1[C@@H]2CNC[C@H]1C2c1ccc(-c2ccncc2)cc1 (stereo partly drawn) | . | -5 | . | -25* | -18 | -1.7
O=C(CCN1CCCCC1)NCC[C@H]1CC[C@@H](NC(=O)c2ccc(F)cc2)[C@@H](CO)O1 | -3 | 2 | . | 4 | . | .
Cc1cc(C(=O)Nc2cccc3c2O[C@H](CN(C)S(=O)(=O)c2ccc(Cl)cc2)[C@H](C)CN([C@@H](C)CO)C3=O)n(C)n1 | 3 | 1 | . | -24* | -20 | ?
CNC(=O)c1sc(-c2ccccn2)nc1C | . | 1 | -5 | -23* | -21 | -7.1
Fc1ccc(Br)cc1SCCc1ccncc1 | -1 | -1 | -2 | -25* | -2 | -13
COc1ccc(S(=O)(=O)n2cccc2)cc1 | 4 | 0 | -5 | -23* | ? | ?
CC(=O)Nc1cccc(OCc2ccc([N+](=O)[O-])cc2)c1 | . | -5 | -5 | -23* | -6 | -6.6
Cc1ccccc1C(=O)Nc1c(C(=O)N(CCN(C)C)Cc2ccco2)oc2ccccc12 | -7 | 0 | -6 | 0 | . | .
COC(=O)c1sccc1NC(=O)Cn1nnc(-c2ccccc2C)n1 | . | -4 | -6 | -30* | -12 | .
CN(C)CC(=O)Nc1ccc2c(c1)[C@@H]1C[C@@H](CC(=O)NC3CCCCC3)O[C@H](CO)[C@@H]1O2 | 1 | -2 | . | 4 | . | .
COc1ccc(CCC(=O)NCCc2ccc(OC)c(OC)c2)cc1 | -1 | -1 | -5 | 1 | . | .
O=C(Nc1ccccc1F)N1CCCCN2[C@H](CO)[C@H](c3ccc(-c4cccnc4)cc3)[C@@H]2C1 | -2 | 1 | . | 0 | . | .
COc1ccc(-c2nnc3sc(C(C)N4C(=O)c5ccccc5C4=O)nn23)cc1 (stereo not drawn) | -1 | -1 | -4 | -45* | . | .
COc1ccc(NC(=O)Nc2cccc3c2O[C@H](CN(C)S(=O)(=O)c2ccc(Cl)cc2)[C@@H](C)CN([C@@H](C)CO)C3=O)cc1 | 4 | 0 | . | 0 | -4.9 | -6
C[C@H]1CCCCO[C@H](CN(C)C)[C@@H](C)CN([C@@H](C)CO)C(=O)c2cc(NC(=O)Nc3cccc4ccccc34)ccc2O1 | 38 | -1 | . | 0 | -9.3 | ?
CCS(=O)(=O)N1CCN(c2ccnc3cc(Cl)ccc23)CC1 | 1 | 2 | -4 | -21* | -4.3 | .
